Our source for the pKa values is ChEMBL document CHEMBL1129465, “Polyamine analogue regulation of NMDA MK-801 binding: a structure-activity study” (J Med Chem, 1996).

Structures are written as SMILES.

What all share (assay type): ADME
Series [1] is described as follows: Acid base constant value for N1 atom. The following applies: read-out: pKa1. Summed up:
(§1)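 Potentiometric titration: the polyamine hydrochloride salt was first converted to the free amine by adding base, then titrated in 0.1 N KCl. Each nitrogen's pKa was estimated by a nonlinear least-squares computer fit of the titration curve. Fractions of the protonated species were then simulated from the measured pKa values.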

Series [2] in a line: Acid base constant value for N2 atom. The note with it: read-out: pKa2. Summed up: as §1
Series [3] is described as follows: Acid base constant value for N4 atom. The following applies: read-out: pKa4. Summed up:
as §1

Series [4] can be described thus: Acid base constant value for N3 atom. The following applies: read-out: pKa3. In outline: as §1

As for `C(CCNC1CCNCC1)CNC1CCNCC1`, the pKa was 11.4 in series [1], 10.7 in series [2], 7.6 in series [3] and 9.02 in series [4].
`C(CNC1CCNCC1)CNC1CCNCC1`: the pKa in series [1] was found to be 11.2; in series [2], 10.7; in series [3], 7.14; in series [4], 8.88.
As for `C(CCNCCC1CCNCC1)CNCCC1CCNCC1`, the pKa in series [1] amounted to 10.9; in series [2], 10.8; in series [3] it was 9.1; in series [4] it was 10.
Consider `c1cc(NCCCNc2ccncc2)ccn1`, for which the pKa in series [1] was 9.55; in series [2], 9.14; in series [3] it was below 2; in series [4], below 2.
With `NCCCCNCCCCNCCCCN`, the pKa worked out at 11.2 in series [1], 10.4 in series [2], 8.72 in series [3] and 9.57 in series [4].
In the case of `CCNCCCNCCCNCCCNCC` [BIS(ETHYL)NORSPERMINE], the pKa in series [1] came to 10.8; in series [2] it was 9.91; in series [3], 7.68; in series [4] it was 8.51.
Taken in the same sequence, the figures for `CCNCCCNCCCCNCCCNCC` [BIS(ETHYL)SPERMINE] were 11.2, 10.8, 8.25 and 9.42.
`CCNCCCCNCCCCNCCCCNCC` [DIETHYLHOMOSPERMINE]: the pKa was 11.1 in series [1], 10.8 in series [2], 8.91 in series [3] and 9.73 in series [4].
In the same order, the values of `NCCCNCCCNCCCN` [THERMINE] are 10.6, 9.8, 7.51 and 8.35.
